Laboratory results reported in ChEMBL document CHEMBL2424551, “Synthesis, in vitro evaluation and molecular modelling of naphthalimide analogue as anticancer agents” (2013).

Legend:
Assay type in all cases: functional
[1] = system: SW-620; assay: Growth inhibition of human SW620 cells at 10 uM after 48 hrs by SRB assay; conditions: SW-620, 48 h, read-out: GI
Summary of the method: (§1)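 NCI 60-cell-line screen with a single 10 µM dose. Cells are grown in RPMI 1640 with 5% FBS and 2 mM L-glutamine, plated at 5000–40,000 cells/well according to doubling time, and preincubated 24 h at 37 °C, 5% CO2; time-zero plates are TCA-fixed at that point. Drug exposure is 48 h. Adherent cells are fixed with cold TCA, stained with 0.4% SRB in 1% acetic acid and read at 515 nm. Percent growth is calculated relative to time-zero and untreated controls and reported as GI%.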

[2] = system: RPMI-8226; assay: Growth inhibition of human RPMI8226 cells at 10 uM after 48 hrs by SRB assay; conditions: RPMI-8226, 48 h, read-out: GI
Summary of the method: (§2)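 Cells grown in RPMI 1640 with 5% FBS and 2 mM L-glutamine, plated at 5000–40,000 cells/well by doubling time and preincubated 24 h (37 °C, 5% CO2); a time-zero plate is TCA-fixed. Single dose added, then 48 h incubation. Fixed with cold TCA, stained with 0.4% SRB, dye solubilized in 10 mM Tris base, absorbance at 515 nm; percent growth vs time-zero and untreated control.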

[3] = system: NCI-H322M; assay: Growth inhibition of human NCI-H322M cells at 10 uM after 48 hrs by SRB assay; conditions: read-out: GI; summary of the method: as §2
[4] = system: SN12C; assay: Growth inhibition of human SN12C cells at 10 uM after 48 hrs by SRB assay; conditions: read-out: GI; summary of the method: as §1
[5] = Growth inhibition of human HCC2998 cells at 10 uM after 48 hrs by SRB assay; conditions: HCC 2998, 48 h, read-out: GI; summary of the method: as §2
[6] = system: SR; assay: Growth inhibition of human SR cells at 10 uM after 48 hrs by SRB assay; conditions: read-out: GI; summary of the method: as §1
[7] = system: CAKI-1; assay: Growth inhibition of human Caki1 cells at 10 uM after 48 hrs by SRB assay; conditions: CAKI-1, 48 h, read-out: GI; summary of the method: as §2
[8] = system: HL-60(TB); assay: Growth inhibition of human HL-60(TB) cells at 10 uM after 48 hrs by SRB assay; conditions: HL-60, 48 h, read-out: GI
Summary of the method: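 Single-concentration pass across the 60-line panel in RPMI 1640 with 5% FBS. Cells preincubated 24 h, then exposed 48 h at 37 °C, 5% CO2. Read by SRB staining with absorbance at 515 nm. Percent growth is taken relative to time-zero and untreated controls and reported as percent growth inhibition (GI %).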

[9] = system: MDA-MB-435; assay: Growth inhibition of human MDA-MB-435 cells at 10 uM after 48 hrs by SRB assay; conditions: MDA-MB-435, 48 h, read-out: GI; summary of the method: as §2
[10] = system: SNB-75; assay: Growth inhibition of human SNB75 cells at 10 uM after 48 hrs by SRB assay; conditions: SNB-75, 48 h, read-out: GI; summary of the method: as §1
[11] = system: SF-539; assay: Growth inhibition of human SF539 cells at 10 uM after 48 hrs by SRB assay; conditions: SF-539, 48 h, read-out: GI; summary of the method: as §2
[12] = system: CCRF-CEM; assay: Growth inhibition of human CCRF-CEM cells at 10 uM after 48 hrs by SRB assay; conditions: read-out: GI; summary of the method: as §2
[13] = system: BT-549; assay: Growth inhibition of human BT549 cells at 10 uM after 48 hrs by SRB assay; conditions: BT-549, 48 h, read-out: GI; summary of the method: as §2
[14] = system: NCI-H460; assay: Growth inhibition of human NCI-H460 cells at 10 uM after 48 hrs by SRB assay; conditions: NCI-H460, 48 h, read-out: GI; summary of the method: as §2
[15] = system: MOLT-4; assay: Growth inhibition of human MOLT4 cells at 10 uM after 48 hrs by SRB assay; conditions: MOLT-4, 48 h, read-out: GI; summary of the method: as §2
[16] = system: HOP-62; assay: Growth inhibition of human HOP62 cells at 10 uM after 48 hrs by SRB assay; conditions: HOP-62, 48 h, read-out: GI; summary of the method: as §2
[17] = system: A498; assay: Growth inhibition of human A498 cells at 10 uM after 48 hrs by SRB assay; conditions: A498, 48 h, read-out: GI; summary of the method: as §2
[18] = system: SNB-19; assay: Growth inhibition of human SNB19 cells at 10 uM after 48 hrs by SRB assay; conditions: SNB-19, 48 h, read-out: GI; summary of the method: as §1
[19] = system: HOP-92; assay: Growth inhibition of human HOP92 cells at 10 uM after 48 hrs by SRB assay; conditions: HOP-92, 48 h, read-out: GI; summary of the method: as §2
[20] = system: NCI-H23; assay: Growth inhibition of human NCI-H23 cells at 10 uM after 48 hrs by SRB assay; conditions: NCI-H23, 48 h, read-out: GI; summary of the method: as §2
[21] = system: HCT-116; assay: Growth inhibition of human HCT116 cells at 10 uM after 48 hrs by SRB assay; conditions: HCT-116, 48 h, read-out: GI; summary of the method: as §2
[22] = system: Malme-3M; assay: Growth inhibition of human MALME-3M cells at 10 uM after 48 hrs by SRB assay; conditions: read-out: GI; summary of the method: as §2
[23] = system: K562; assay: Growth inhibition of human K562 cells at 10 uM after 48 hrs by SRB assay; conditions: K562, 48 h, read-out: GI; summary of the method: as §2
[24] = system: MDA-MB-231; assay: Growth inhibition of human MDA-MB-231 cells at 10 uM after 48 hrs by SRB assay; conditions: MDA-MB-231, 48 h, read-out: GI; summary of the method: as §2
[25] = system: PC-3; assay: Growth inhibition of human PC3 cells at 10 uM after 48 hrs by SRB assay; conditions: PC-3, 48 h, read-out: GI; summary of the method: as §2
[26] = system: UO-31; assay: Growth inhibition of human UO31 cells at 10 uM after 48 hrs by SRB assay; conditions: UO-31, 48 h, read-out: GI; summary of the method: as §1
[27] = system: OVCAR-5; assay: Growth inhibition of human OVCAR5 cells at 10 uM after 48 hrs by SRB assay; conditions: OVCAR-5, 48 h, read-out: GI; summary of the method: as §2
[28] = system: ACHN; assay: Growth inhibition of human ACHN cells at 10 uM after 48 hrs by SRB assay; conditions: read-out: GI; summary of the method: as §2
[29] = system: MCF7; assay: Growth inhibition of human MCF7 cells at 10 uM after 48 hrs by SRB assay; conditions: MCF7, 48 h, read-out: GI; summary of the method: as §2
[30] = system: NCI-H226; assay: Growth inhibition of human NCI-H226 cells at 10 uM after 48 hrs by SRB assay; conditions: NCI-H226, 48 h, read-out: GI; summary of the method: as §2
[31] = system: UACC-257; assay: Growth inhibition of human UACC257 cells at 10 uM after 48 hrs by SRB assay; conditions: UACC-257, 48 h, read-out: GI; summary of the method: as §1
[32] = system: SK-MEL-2; assay: Growth inhibition of human SK-MEL-2 cells at 10 uM after 48 hrs by SRB assay; conditions: SK-MEL-2, 48 h, read-out: GI; summary of the method: as §2
[33] = system: SF-295; assay: Growth inhibition of human SF295 cells at 10 uM after 48 hrs by SRB assay; conditions: SF-295, 48 h, read-out: GI; summary of the method: as §2
[34] = system: U-251; assay: Growth inhibition of human U251 cells at 10 uM after 48 hrs by SRB assay; conditions: U-251, 48 h, read-out: GI; summary of the method: as §1

Row | SMILES | inhibition of growth at 10 µM [1] [%] | inhibition of growth at 10 µM [2] [%] | inhibition of growth at 10 µM [3] [%] | inhibition of growth at 10 µM [4] [%] | inhibition of growth at 10 µM [5] [%] | inhibition of growth at 10 µM [7] [%] | inhibition of growth at 10 µM [8] [%] | inhibition of growth at 10 µM [9] [%] | inhibition of growth at 10 µM [10] [%] | inhibition of growth at 10 µM [11] [%] | inhibition of growth at 10 µM [12] [%] | inhibition of growth at 10 µM [13] [%] | inhibition of growth at 10 µM [14] [%] | inhibition of growth at 10 µM [15] [%] | inhibition of growth at 10 µM [16] [%] | inhibition of growth at 10 µM [17] [%] | inhibition of growth at 10 µM [18] [%] | inhibition of growth at 10 µM [19] [%] | inhibition of growth at 10 µM [20] [%] | inhibition of growth at 10 µM [21] [%] | also measured
1 | O=c1c2cccc3c(NC4CCCCC4)ccc(c32)c2nc3ccccc3n12 | < 20 | 24.4 | < 20 | < 20 | 48.3 | 52.8 | 37.4 | < 20 | < 20 | < 20 | 34.6 | < 20 | 65.3 | 50.2 | < 20 | < 20 | < 20 | 51.5 | 54 | < 20 | inhibition of growth at 10 µM [6]: 98.9%; inhibition of growth at 10 µM [22]: < 20%; inhibition of growth at 10 µM [23]: 33.1%; inhibition of growth at 10 µM [24]: < 20%; inhibition of growth at 10 µM [25]: 20.1%; inhibition of growth at 10 µM [26]: 58.6%; inhibition of growth at 10 µM [27]: < 20%; inhibition of growth at 10 µM [28]: 27.1%; inhibition of growth at 10 µM [29]: 86.5%; inhibition of growth at 10 µM [30]: 28%
2 | O=c1c2cccc3c(Nc4ccc(F)cc4)ccc(c32)c2nc3ccccc3n12 | < 20 | 42.6 | 32.2 | < 20 | 23.9 | 20.1 | < 20 | < 20 | 29.2 | < 20 | < 20 | < 20 | 22.1 | < 20 | < 20 | 33.8 | 22.4 | 46.8 | < 20 | < 20 | inhibition of growth at 10 µM [31]: < 20%; inhibition of growth at 10 µM [32]: < 20%; inhibition of growth at 10 µM [22]: < 20%; inhibition of growth at 10 µM [33]: < 20%; inhibition of growth at 10 µM [23]: < 20%; inhibition of growth at 10 µM [34]: < 20%; inhibition of growth at 10 µM [24]: 29.1%; inhibition of growth at 10 µM [25]: 22.8%; inhibition of growth at 10 µM [26]: 50.8%; inhibition of growth at 10 µM [27]: < 20%; inhibition of growth at 10 µM [28]: < 20%; inhibition of growth at 10 µM [29]: 89.9%; inhibition of growth at 10 µM [30]: < 20%
